For data set [1], the system named is Human immunodeficiency virus 1. The experiment in a line: Antiviral activity against HIV1 NL4-3 infected in human TZM-GFP cells assessed as number of GFP positive cells incubated for 48 hrs by imaging reader. It is filed as functional, organism-based. The following applies: Human immunodeficiency virus 1, NL4-3, TZM. The method in brief: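 TZM-GFP cells seeded 1 × 10^4/well and given increasing compound concentrations 24 h later; infected with HIV-1 NL4-3 (MOI = 1) after a further 24 h. Read-out after 48 h: GFP-positive cell counts (LTR-driven) versus DMSO controls. EC50 fitted as log(inhibitor) vs normalized response, variable slope, per experiment and averaged; mean ± SD, duplicates, at least two independent experiments.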

A further data set deals with TZM. Briefly: Cytotoxicity against human TZM-GFP cells incubated for 72 hrs by XTT assay. In kind it is cell-based. The conditions noted are these: tzm, 72 h. The method in brief:
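TZM-GFP cells seeded at 1 × 10^4 per well and exposed continuously to increasing compound concentrations for 72 h. Viable cell number read by XTT proliferation kit. CC50 fitted as log(inhibitor) vs normalized response, variable slope, per independent assay and averaged. Run in duplicate, at least two independent experiments, reported as mean ± standard deviation.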
In general terms: Tetrazolium dyes change colour on reduction, which living cells bring about.

For data set [2], the system named is Human immunodeficiency virus 1. Briefly: Binding affinity to covalently-crosslinked hexameric HIV1 capsid protein A14C/E45C/W184A/M185A mutant expressed in Escherichia coli BL21(DE3)RIL assessed as change in melting temperature at 20 uM incubated for 30 mins by thermal shift dye based fluorescence analysis. The method in brief: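 Thermal shift: 15 μM CA121 in 50 mM sodium phosphate pH 8.0 with Sypro Orange and compound at 20 μM final or DMSO control. Heated 25 to 95 °C at 0.2 °C/10 s; fluorescence Ex 475–500, Em 520–590 nm. ΔTm = Tm(compound) − T0(DMSO) for CA hexamer melting.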

Bounds are passed on as bounds.

Regarding `Cc1cc(NC(=O)[C@H](Cc2ccccc2)NC(=O)Cc2c(C)[nH]c3ccccc23)n[nH]1`, the EC50 (usually the concentration needed to bring the measured effect to its halfway point) in data set [1] was over 20 µM. Besides, the CC50 (as a rule, the concentration giving 50% cytotoxicity) with TZM was over 100 µM. In addition, in data set [2], the ΔTm (in general, the shift of the melting midpoint relative to a reference) came to 0 °C.

On to `Cc1[nH]c2ccccc2c1CC(=O)N[C@@H](Cc1ccccc1)C(=O)N(C)c1cccnc1`, for which the EC50 in data set [1] was over 20 µM. The same compound registered a CC50 in the data set with TZM of over 100 µM. Further, in data set [2], the ΔTm turned out to be 0 °C.

In the case of `Cc1[nH]c2ccccc2c1CC(=O)N[C@@H](Cc1ccccc1)C(=O)NC(c1ccccc1)c1ccccc1`, the EC50 in data set [1] is over 20 µM. The CC50 with TZM was over 100 µM. Besides, in data set [2], the ΔTm came out at 0 °C.

For the compound `CN(C(=O)[C@H](Cc1ccccc1)NC(=O)Cc1c[nH]c2ccccc12)c1ccc(Cl)cc1`, the 50% effective concentration (EC50) in data set [1] was determined as 0.45 µM. The same compound came in with a CC50 in the data set with TZM of under 50 µM. The thermal shift (ΔTm) in data set [2] was 4.6 °C.

Turning to `O=C(Cc1c[nH]c2ccccc12)N[C@@H](Cc1ccccc1)C(=O)Nc1ccccc1`, the EC50 in data set [1] is over 20 µM. For the same compound, in the data set on TZM, the CC50 was 96 µM. Besides, the shift in melting temperature (ΔTm) in data set [2] was 0 °C.

Take `O=C(Cc1c[nH]c2ccccc12)N[C@@H](Cc1ccccc1)C(=O)NCc1cccc2[nH]ccc12`: the EC50 in data set [1] is over 20 µM. The CC50 in the data set on TZM is under 100 µM. Further, the ΔTm in data set [2] came out at 0.5 °C.

Consider `Cc1c(CC(=O)N[C@@H](Cc2ccccc2)C(=O)N(C)c2cccc(F)c2)c2ccccc2n1C(C)C`, for which the EC50 in data set [1] was 0.29 µM. Also, in the data set on TZM, the CC50 amounted to 17 µM. Besides, the ΔTm in data set [2] was 7 °C.

Regarding `CN(C(=O)[C@H](Cc1ccccc1)NC(=O)Cc1c[nH]c2ccccc12)c1cccnc1`, in data set [1], the EC50 was over 20 µM. In addition, the CC50 in the data set with TZM was over 100 µM. Moreover, the ΔTm in data set [2] is -0.8 °C.

`CCn1c(C)c(CC(=O)N[C@@H](Cc2ccccc2)C(=O)N(C)c2cccc(F)c2)c2ccccc21`: the EC50 in data set [1] is 0.33 µM. In addition, in the data set with TZM, the 50% cytotoxic concentration (CC50) came out at 20 µM. For the same compound, the ΔTm in data set [2] is 10.8 °C.

Consider `Cc1ccc(N(C)C(=O)[C@H](Cc2ccccc2)NC(=O)Cc2c(C)n(C(C)C)c3ccccc23)cc1`, for which the EC50 in data set [1] worked out at 0.63 µM. The CC50 with TZM is 10 µM. The ΔTm in data set [2] came out at 8.4 °C.

For `CCn1cc(CC(=O)N[C@@H](Cc2ccccc2)C(=O)N(C)c2ccc(C)cc2)c2ccccc21`, in data set [1], the EC50 worked out at 0.34 µM. Also, the CC50 with TZM is 14 µM. Also, in data set [2], the ΔTm worked out at 8.6 °C.

Regarding `Cc1[nH]c2ccccc2c1CC(=O)N[C@@H](Cc1ccccc1)C(=O)N(C)c1cccc(F)c1`, in data set [1], the EC50 was 0.69 µM. Further, in the data set on TZM, the CC50 was over 50 µM. For the same compound, in data set [2], the ΔTm came out at 6.2 °C.

Take `O=C(Cc1c[nH]c2ccccc12)N[C@@H](Cc1ccccc1)C(=O)Nc1ccc2ncsc2c1`: the EC50 in data set [1] is over 20 µM. In the data set with TZM, this compound displayed a CC50 of 68 µM. Also, in data set [2], the ΔTm amounted to 0 °C.

Consider `Cc1cc(N(C)C(=O)[C@H](Cc2ccccc2)NC(=O)Cc2c(C)[nH]c3ccccc23)n[nH]1`, for which the EC50 in data set [1] was over 20 µM. In the data set with TZM, this compound yielded a CC50 of under 100 µM. Moreover, the ΔTm in data set [2] is 0 °C.

For `CCN(C(=O)[C@H](Cc1ccccc1)NC(=O)Cc1c[nH]c2ccccc12)c1ccccc1`, the EC50 in data set [1] worked out at 0.44 µM. In addition, it took 70 µM to reach half-maximal cytotoxicity with TZM (CC50). Further, the ΔTm in data set [2] was found to be 6.4 °C.

For `Cc1[nH]c2ccccc2c1CC(=O)N[C@@H](Cc1ccccc1)C(=O)Nc1ccc(C#N)cc1`, the EC50 in data set [1] was over 20 µM. Also, the CC50 in the data set with TZM was over 100 µM. Also, the ΔTm in data set [2] is -0.6 °C.

For the compound `O=C(Cc1c[nH]c2ccccc12)N[C@@H](Cc1ccccc1)C(=O)O`, the EC50 in data set [1] is over 20 µM. The compound further returned a cytotoxic concentration (CC50) with TZM of over 50 µM. Besides, the ΔTm in data set [2] is -0.6 °C.

Turning to `Cc1[nH]c2ccccc2c1CC(=O)N[C@@H](Cc1ccccc1)C(=O)N(C)c1cccnn1`, the EC50 in data set [1] was 3.7 µM. Further, the CC50 with TZM was over 100 µM. The ΔTm in data set [2] is 3.2 °C.

Take `Cc1[nH]c2ccccc2c1CC(=O)N[C@@H](Cc1ccccc1)C(=O)N(C)c1cccc(C(F)(F)F)c1`: in data set [1], the EC50 stood at 0.58 µM. Moreover, the CC50 with TZM is 18 µM. In data set [2], the ΔTm was found to be 5.4 °C.

Turning to `CCn1c(C)c(CC(=O)N[C@@H](Cc2ccccc2)C(=O)N(C)c2cccc(Cl)c2)c2ccccc21`, in data set [1], the EC50 was determined as 0.49 µM. In the data set with TZM, this compound gave a CC50 of 16 µM. The ΔTm in data set [2] came out at 9.2 °C.

For the compound `Cc1[nH]c2ccccc2c1CC(=O)N[C@@H](Cc1ccccc1)C(=O)Nc1cccc(C#N)c1`, the EC50 in data set [1] is over 20 µM. The half-maximal cytotoxic concentration (CC50) in the data set with TZM is over 100 µM. Further, the thermal shift (ΔTm) in data set [2] is -0.5 °C.

Consider `Cc1[nH]c2ccccc2c1CC(=O)N[C@@H](Cc1ccccc1)C(=O)Nc1ccc(Cl)cc1`, for which, in data set [1], the concentration giving a half-maximal response (EC50) is over 20 µM. Besides, the CC50 in the data set with TZM was over 100 µM. In data set [2], the ΔTm was determined as 0 °C.

As to `Cc1c(CC(=O)N[C@@H](Cc2ccccc2)C(=O)N(C)c2ccc(Cl)cc2)c2ccccc2n1C(C)C`, the EC50 in data set [1] came out at 0.15 µM. In addition, the CC50 in the data set with TZM is 14 µM. Besides, the shift in melting temperature (ΔTm) in data set [2] was 8.5 °C.

Take `CCN(C(=O)[C@H](Cc1ccccc1)NC(=O)Cc1c(C)n(CC)c2ccccc12)c1ccccc1`: the EC50 in data set [1] stood at 0.56 µM. In the data set with TZM, this compound had a CC50 of 20 µM. For the same compound, the ΔTm in data set [2] was 10 °C.

As for `CCn1c(C)c(CC(=O)N[C@@H](Cc2ccccc2)C(=O)N(C)c2ccc(Cl)cc2)c2ccccc21`, the EC50 in data set [1] came out at 0.24 µM. Also, the cytotoxic concentration (CC50) with TZM stood at 27 µM. Moreover, the ΔTm in data set [2] is 11.9 °C.

On to `CC(C)n1cc(CC(=O)N[C@@H](Cc2ccccc2)C(=O)N(C)c2cccc(F)c2)c2ccccc21`, for which the EC50 in data set [1] worked out at 0.32 µM. The compound further registered a CC50 in the data set with TZM of 12 µM. In data set [2], the ΔTm was found to be 5.8 °C.

For `CCN(C(=O)[C@H](Cc1ccccc1)NC(=O)Cc1cn(C(C)C)c2ccccc12)c1ccccc1`, in data set [1], the EC50 stood at 0.87 µM. For the same compound, in the data set on TZM, the CC50 stood at 15 µM. Besides, the ΔTm in data set [2] turned out to be 5.7 °C.

As for `Cc1[nH]c2ccccc2c1CC(=O)N[C@@H](Cc1ccccc1)C(=O)Nc1ccccc1`, the EC50 in data set [1] is over 20 µM. Besides, the CC50 with TZM is 40 µM. In addition, in data set [2], the ΔTm was 0.7 °C.

Take `CN(C(=O)[C@H](Cc1ccccc1)NC(=O)Cc1c[nH]c2ccccc12)c1cccc(Br)c1`: in data set [1], the EC50 was determined as 2 µM. Also, the CC50 with TZM was under 50 µM. In data set [2], the shift in melting temperature (ΔTm) was determined as 3.5 °C.

For the compound `O=C(Cc1c[nH]c2ccccc12)N[C@@H](Cc1ccccc1)C(=O)Nc1cccnn1`, the concentration giving a half-maximal response (EC50) in data set [1] was over 20 µM. The compound further showed a CC50 with TZM of over 100 µM. Also, the ΔTm in data set [2] was found to be 0.8 °C.

For `CCn1c(C)c(CC(=O)N[C@@H](Cc2ccccc2)C(=O)N(C)c2ccc(C)cc2)c2ccccc21`, in data set [1], the concentration giving a half-maximal response (EC50) was found to be 0.23 µM. Besides, in the data set on TZM, it took 18 µM to reach half-maximal cytotoxicity (CC50). Further, in data set [2], the ΔTm amounted to 11 °C.

`O=C(Cc1c[nH]c2ccccc12)N[C@@H](Cc1ccccc1)C(=O)Nc1nc2ccccc2[nH]1`: the half-maximal effective concentration (EC50) in data set [1] was over 20 µM. Besides, the midpoint of cytotoxicity in the data set with TZM, the CC50, lay at 44 µM. For the same compound, the ΔTm in data set [2] was -0.6 °C.

`Cc1[nH]c2ccccc2c1CC(=O)N[C@@H](Cc1ccccc1)C(=O)NC12CC3CC(CC(C3)C1)C2`: the EC50 in data set [1] was over 20 µM. Also, in the data set with TZM, the CC50 was over 100 µM. The ΔTm in data set [2] was -0.8 °C.

As for `CCn1cc(CC(=O)N[C@@H](Cc2ccccc2)C(=O)N(C)c2cccc(F)c2)c2ccccc21`, in data set [1], the 50% effective concentration (EC50) came out at 0.84 µM. This compound displayed a CC50 in the data set on TZM of 31 µM. The ΔTm in data set [2] was found to be 5.9 °C.

For `O=C(Cc1c[nH]c2ccccc12)N[C@@H](Cc1ccccc1)C(=O)NC(c1ccccc1)c1ccccc1`, the EC50 in data set [1] is over 20 µM. The same compound displayed a CC50 in the data set with TZM of over 100 µM. Further, the ΔTm in data set [2] is -1.6 °C.

Consider `CC(C)n1cc(CC(=O)N[C@@H](Cc2ccccc2)C(=O)N(C)c2cccc(Cl)c2)c2ccccc21`, for which, in data set [1], the concentration giving a half-maximal response (EC50) was 1.3 µM. The CC50 with TZM came out at 13 µM. Besides, the ΔTm in data set [2] worked out at 4.5 °C.

Values taken from ChEMBL document CHEMBL4765334, “Chemical profiling of HIV-1 capsid-targeting antiviral PF74” (Eur J Med Chem, 2020).
